37 molecules from ChEMBL document CHEMBL3580560, “Isolation, Structural Modification, and HIV Inhibition of Pentacyclic Lupane-Type Triterpenoids from Cassine xylocarpa and Maytenus cuzcoina” (J Nat Prod, 2015) can be followed below.

Series [1] has as its system Human immunodeficiency virus 1. In words: Antiviral activity against HIV1 NL4.3-Ren infected in human MT2 cells assessed as inhibition of viral growth at 10 uM measured 48 hrs post infection by luminometry. The format is functional. The following applies: Human immunodeficiency virus 1, NL4.3-Ren, MT2, 48 h.
Series [2] is described as follows: Cytotoxicity against mock-infected human MT2 cells assessed as reduction in cell viability incubated for 48 hrs by cell-titer Glo assay. It counts as cell-based. In a few lines: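 Uninfected MT-2 cells received RPMI medium instead of viral supernatant and were treated in parallel with the same fivefold dilutions (100–0.032 μM). […] Values are the mean of at least three independent experiments.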

Series [3] deals with Human immunodeficiency virus 1. Kind of series: Antiviral activity against HIV1 NL4.3-Ren infected in human MT2 cells assessed as inhibition of viral growth measured 48 hrs post infection by luminometry. The following applies: Human immunodeficiency virus 1, NL4.3-Ren, MT2, 48 h. It counts as functional, organism-based. In a few lines: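 MT-2 cells infected with X4-tropic HIV-1 NL4.3-Ren supernatant produced in 293T cells. Fivefold serial dilutions from 100 to 0.032 μM were tested. At 48 h postinfection, cells were lysed and Renilla luciferase RLU were measured. IC50 was fitted from the dose–response curve; values are the mean of at least three independent experiments.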

Series [4] is described as follows: Selectivity index, ratio of CC50 for mock-infected human MT2 cells to IC50 for HIV1 NL4.3-Ren infected in human MT2 cells. It counts as functional.

Take `C=C(C)[C@@H]1CC[C@]2(COC(=O)CCCCCCC)CC[C@]3(C)[C@H](CC[C@@H]4[C@@]5(C)CC[C@H](O)C(C)(C)[C@@H]5CC[C@]43C)[C@@H]12`: the inhibition at 10 µM in series [1] is below 50%.
The same measure, in the same setting: for `C=C(C)[C@@H]1CC[C@]2(CO)CC[C@]3(C)[C@H](CC[C@@H]4[C@@]5(C)[C@H](O)C[C@@H](O)C(C)(C)[C@@H]5CC[C@]43C)[C@@H]12` the value was below 50%.
On the same count and under the same terms, then `C=C(C)[C@@H]1CC[C@]2(C)CC[C@]3(C)[C@H](CC[C@@H]4[C@@]5(C)CCC(=O)C(C)(C)[C@@H]5CC[C@]43C)[C@@H]12` [LUPENONE], with below 50%.
The same measure, in the same setting: for `C=C(CO)[C@@H]1CC[C@]2(C)CC[C@]3(C)[C@H](CC[C@@H]4[C@@]5(C)CCC(=O)C(C)(C)[C@@H]5CC[C@]43C)[C@@H]12` the value was below 50%; for `C=C(C)[C@@H]1CC[C@]2(C)CC[C@]3(C)[C@H](CC[C@@H]4[C@@]5(C)CC[C@H](O)C(C)(C)[C@@H]5CC[C@]43C)[C@@H]12` [LUPEOL], below 50%.
On to `C=C(C)[C@@H]1CC[C@]2(CO[Si](C)(C)C(C)(C)C)CC[C@]3(C)[C@H](CC[C@@H]4[C@@]5(C)CC[C@H](O)C(C)(C)[C@@H]5CC[C@]43C)[C@@H]12`, for which the inhibition at 10 µM in series [1] is below 50%.
Still for that read-out and setting: then `C=C(C)[C@@H]1CC[C@]2(C)CC[C@]3(C)[C@H](CC[C@@H]4[C@@]5(C)CC(Br)C(=O)C(C)(C)[C@@H]5CC[C@]43C)[C@@H]12` (stereo partly specified), with below 50%; and `C=C(C)[C@@H]1CC[C@]2(COC(=O)CCCCCCC)CC[C@]3(C)[C@H](CC[C@@H]4[C@@]5(C)CC[C@H](OC(=O)CCCCCCC)C(C)(C)[C@@H]5CC[C@]43C)[C@@H]12`, with below 50%.
As for `C=C(COC(C)=O)[C@@H]1CC[C@]2(C)CC[C@]3(C)[C@H](CC[C@@H]4[C@@]5(C)CC[C@H](OC(C)=O)C(C)(C)[C@@H]5CC[C@]43C)[C@@H]12`, the inhibition at 10 µM in series [1] was below 50%.
Still for that read-out and setting: for `C=C(C)[C@@H]1CC[C@]2(C)CC[C@]3(C)[C@@H](C[C@@H](O)[C@@H]4[C@@]5(C)CCC(=O)C(C)(C)[C@@H]5CC[C@]43C)[C@@H]12` [RIGIDENOL] the value was below 50%.
The same measure, in the same setting: for `C=C(CCl)[C@@H]1CC[C@]2(C)CC[C@]3(C)[C@H](C[C@@H](OC(C)=O)[C@@H]4[C@@]5(C)CCC(=O)C(C)(C)[C@@H]5CC[C@]43C)[C@@H]12` the value was below 50%.
On to `C=C(CO)[C@@H]1CC[C@]2(C)CC[C@]3(C)[C@H](CC[C@@H]4[C@@]5(C)CC[C@H](O)C(C)(C)[C@@H]5CC[C@]43C)[C@@H]12`, for which, in series [1], the inhibition at 10 µM was below 50%.
For `C=C(C)[C@@H]1CC[C@]2(C)CC[C@]3(C)[C@@H](CC[C@@H]4[C@@]5(C)[C@@H](O)C[C@H](O)C(C)(C)[C@@H]5CC[C@]43C)[C@@H]12` [GLOCHIDIOL], the inhibition at 10 µM in series [1] is above 50%. In addition, the CC50 at 48 h in series [2] was determined as 20 µM. Moreover, in series [3], the IC50 is 13.9 µM. In addition, the “Ratio CC50/IC50” value in series [4] stood at 1.4.
Taken in the same sequence, the figures for `C=C(C)[C@@H]1CC[C@]2(CO)CC[C@]3(C)[C@H](CC[C@@H]4[C@@]5(C)CC[C@@H](O)C(C)(C)[C@@H]5CC[C@]43C)[C@@H]12` [3-EPI-BETULIN] were above 50%, 20 µM, 8.8 µM and 2.3.
With `C=C(C)[C@@H]1CC[C@]2(COS(=O)(=O)c3ccc(C)cc3)CC[C@]3(C)[C@H](CC[C@@H]4[C@@]5(C)CC[C@H](O)C(C)(C)[C@@H]5CC[C@]43C)[C@@H]12`, the inhibition at 10 µM in series [1] was below 50%.
For `C=C(COC(C)=O)[C@@H]1CC[C@]2(C)CC[C@]3(C)[C@H](CC[C@@H]4[C@@]5(C)CCC(=O)C(C)(C)[C@@H]5CC[C@]43C)[C@@H]12`, in series [1], the inhibition at 10 µM is above 50%. Besides, the CC50 at 48 h in series [2] was 36.2 µM. Besides, the concentration for half-maximal inhibition (IC50) in series [3] amounted to 13.1 µM. Further, the “Ratio CC50/IC50” value in series [4] amounted to 2.8.
Taken in the same sequence, the figures for `C=C(C)[C@@H]1CC[C@]2(CO)CC[C@]3(C)[C@H](CC[C@@H]4[C@@]5(C)CCC(=O)C(C)(C)[C@@H]5CC[C@]43C)[C@@H]12` [BETULONE] were above 50%, above 100 µM, 4.1 µM and above 24.5.
`C=C(C)[C@@H]1CC[C@]2(CO)CC[C@]3(C)[C@H](CC[C@@H]4[C@@]5(C)CC[C@H](OC(=O)/C=C/c6ccc(O)c(O)c6)C(C)(C)[C@@H]5CC[C@]43C)[C@@H]12`: in series [1], the inhibition at 10 µM was below 50%.
Still for that read-out and setting: then `C=C(C)[C@@H]1CC[C@]2(COC(=O)c3cccc4ccccc34)CC[C@]3(C)[C@H](CC[C@@H]4[C@@]5(C)CC[C@H](OC(=O)c6cccc7ccccc67)C(C)(C)[C@@H]5CC[C@]43C)[C@@H]12`, with below 50%.
Still for that read-out and setting: for `C=C(C)[C@@H]1CC[C@]2(COC(=O)c3ccc(Br)cc3)CC[C@]3(C)[C@H](CC[C@@H]4[C@@]5(C)CC[C@H](O)C(C)(C)[C@@H]5CC[C@]43C)[C@@H]12` the value was below 50%.
Take `C=C(C(=O)O)[C@@H]1CC[C@]2(C)CC[C@]3(C)[C@H](CC[C@@H]4[C@@]5(C)CCC(=O)C(C)(C)[C@@H]5CC[C@]43C)[C@@H]12`: in series [1], the inhibition at 10 µM is above 50%. In series [2], the CC50 at 48 h was above 100 µM. Further, the IC50 in series [3] was 100 µM.
Take `C=C(C)[C@@H]1CC[C@]2(CO)CC[C@]3(C)[C@H](CC[C@@H]4[C@@]5(C)CC[C@H](O)C(C)(C)[C@@H]5CC[C@]43C)[C@@H]12` [BETULIN]: in series [1], the inhibition at 10 µM was below 50%.
The same measure, in the same setting: for `C=C(C)[C@@H]1CC[C@]2(COC(C)=O)CC[C@]3(C)[C@H](CC[C@@H]4[C@@]5(C)CC[C@H](O)C(C)(C)[C@@H]5CC[C@]43C)[C@@H]12` the value was below 50%; for `C=C(C)[C@@H]1CC[C@]2(COC(=O)C(C)(C)C)CC[C@]3(C)[C@H](CC[C@@H]4[C@@]5(C)CC[C@H](O)C(C)(C)[C@@H]5CC[C@]43C)[C@@H]12`, below 50%.
The same measure, in the same setting: for `C=C(C)[C@@H]1CC[C@]2(C)CC[C@]3(C)[C@H](C[C@@H](OC(C)=O)[C@@H]4[C@@]5(C)CCC(=O)C(C)(C)[C@@H]5CC[C@]43C)[C@@H]12` the value was below 50%; for `CC(=O)OC[C@]12CC[C@@H](C(C)(O)CO)[C@@H]1[C@H]1CC[C@@H]3[C@@]4(C)CC[C@H](O)C(C)(C)[C@@H]4CC[C@@]3(C)[C@]1(C)CC2` (stereo partly specified), below 50%.
Same read-out and setting: for `C=C(C)[C@@H]1CC[C@]2(C)CC[C@]3(C)[C@H](C[C@@H](O)[C@@H]4[C@@]5(C)CC[C@@H](O)C(C)(C)[C@@H]5CC[C@]43C)[C@@H]12` the value was below 50%; for `C=C(CCl)[C@@H]1CC[C@]2(C)CC[C@]3(C)[C@H](C[C@@H](OC(C)=O)[C@@H]4[C@@]5(C)C=CC(=O)C(C)(C)[C@@H]5CC[C@]43C)[C@@H]12`, below 50%; for `CC(C)[C@@H]1CC[C@]2(C)CC[C@]3(C)[C@@H](CC[C@@H]4[C@@]5(C)CC[C@H](OC(=O)/C=C/c6ccc(O)c(O)c6)C(C)(C)[C@@H]5CC[C@]43C)[C@@H]12`, below 50%.
For `CC(C)(O)[C@@H]1CC[C@]2(C)CC[C@]3(C)[C@H](CC[C@@H]4[C@@]5(C)CC[C@H](O)C(C)(C)[C@@H]5[C@H](O)C[C@]43C)[C@@H]12`, the inhibition at 10 µM in series [1] is below 50%.
The same measure, in the same setting: for `C=C(C)[C@@H]1CC[C@]2(C)CC[C@]3(C)[C@H](CC[C@@H]4[C@@]5(C)[C@H](O)C[C@H](O)C(C)(C)[C@@H]5CC[C@]43C)[C@@H]12` the value was below 50%; for `C=C(C)[C@@H]1CC[C@]2(COC(=O)c3ccccc3)CC[C@]3(C)[C@H](CC[C@@H]4[C@@]5(C)CC[C@H](O)C(C)(C)[C@@H]5CC[C@]43C)[C@@H]12`, below 50%; for `CC(=O)OC[C@]12CC[C@@H]([C@]3(C)CO3)[C@@H]1[C@H]1CC[C@@H]3[C@@]4(C)CC[C@H](O)C(C)(C)[C@@H]4CC[C@@]3(C)[C@]1(C)CC2`, below 50%.
Still for that read-out and setting: for `C=C(C)[C@@H]1CC[C@]2(CO)CC[C@]3(C)[C@H](C[C@@H](O)[C@@H]4[C@@]5(C)CCC(=O)C(C)(C)[C@@H]5CC[C@]43C)[C@@H]12` the value was below 50%; for `C=C(C)[C@@H]1CC[C@]2(C)CC[C@]3(C)[C@@H](CC[C@@H]4[C@@]5(C)C=CC(=O)C(C)(C)[C@@H]5CC[C@]43C)[C@@H]12` [GLOCHIDONE], below 50%; for `C=C(C)[C@@H]1CC[C@]2(COC(C)=O)CC[C@]3(C)[C@H](CC[C@@H]4[C@@]5(C)CC[C@H](OC(C)=O)C(C)(C)[C@@H]5CC[C@]43C)[C@@H]12` [BETULIN DIACETATE], below 50%.
The same measure, in the same setting: for `C=C(C)[C@@H]1CC[C@]2(COC(=O)c3cccc4ccccc34)CC[C@]3(C)[C@H](CC[C@@H]4[C@@]5(C)CC[C@H](O)C(C)(C)[C@@H]5CC[C@]43C)[C@@H]12` the value was below 50%.
